Measurements as given in PMC3673543 (Biochemistry, 2012).

T1: Tat49-57 peptide, fluorescein/TAMRA FRET probe (HIV-1, UniProt P04608 49-57, not fully specified)
T1 chain: RKKRRQRRR

B1: HIV-1 TAR RNA (structured_RNA)
RNA: GGCAGAUCUGAGCCUGGGAGCUCUCUGCC

What was measured:
[1] = tested on: HIV; assay: Protection from HIV-induced cytopathic effect; assay type: cell-based; conditions: for Maximum protection from HIV cytopathic effects: neutral red dye
Outline: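 MT-2 cells, a line highly susceptible to HIV and fully lysed by it, were used in triplicate wells. Finter's neutral red, a vital dye, served as read-out of inhibition of HIV-induced cytopathic effect, with water as control. Maximum percent protection was recorded together with the compound concentration at which it was reached.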

[2] = molecular target: HIV TAR RNA; assay: Ethidium bromide displacement; assay type: binding, HIV-1; conditions: read-out: IC50 (ethidium bromide displacement); 100 mM KCl, 10 mM SC, 0.5 mM EDTA, pH 6.8; HIV TAR RNA 50 nM/strand
Outline: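 Ethidium bromide at 1.25 μM is excited at 545 nm, and emission is scanned from 560 to 607 nm before and after adding TAR RNA. Under these conditions, less than 20% of the ethidium bromide is bound. Fluorescence displacement titration with test compound follows in the same buffer.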

[3] = tested on: MT-2 cells; assay: Toxicity against MT-2 cells; assay type: cell-based; conditions: concentration where no more than 5% cell death
[4] = tested on: HIV TAR RNA; assay: UV thermal denaturation of HIV TAR RNA with ligand; assay type: binding, HIV-1; conditions: 100 mM KCl; for ΔTm (at rdr = 1): pH 6.8, TAR RNA 1 μM/strand; for Tm: ligand/HIV TAR RNA complex, rdr = 1, 10 mM SC, 0.5 mM EDTA, pH 6.8, TAR RNA 1 μM/strand
[5] = molecular target: HIV TAR RNA; assay: Ethidium bromide displacement titration with Scatchard analysis; assay type: binding, HIV-1; conditions: 100 mM KCl, 10 mM SC, 0.5 mM EDTA, pH 6.8; TAR RNA 200 nM/strand; EtBr 5 μM
Outline: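 Fluorescent intercalator displacement: test compound titrated into ethidium bromide (5 μM) plus HIV TAR RNA (200 nM/strand) in 10 mM SC, 0.5 mM EDTA, pH 6.8 with 100 mM KCl. Salt series run at 50, 100 and 150 mM KCl. Excitation 545 nm, emission 560–607 nm. Scatchard plot slope gives the association constant K. For the salt series, log K was plotted against log [KCl] and fitted linearly.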

[6] = tested on: tetraloop TAR RNA Mutant; assay: FID titration with Scatchard analysis on mutant TAR; assay type: binding, HIV-1; conditions: mutant tetraloop TAR 200 nM/strand; 100 mM KCl, pH 6.8; EtBr 5 μM
Outline: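 Tetraloop TAR RNA–ethidium bromide complex in 100 mM KCl, 10 mM SC, 0.5 mM EDTA, pH 6.8, titrated with increasing test compound. The fall in fluorescence at 610 nm was followed. Normalized intensity was plotted against compound concentration, then transformed by Scatchard analysis to derive the binding constant.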

[7] = tested on: HIVNL4-3; assay: Reverse transcriptase release into culture supernatant of MT-2 cells; assay type: cell-based, HIV
Outline: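 MT-2 cells (500,000/well) were preincubated 1 h at 37 °C with test compound at a non-toxic concentration (≤5% cell death), then infected with H9-grown HIV NL4-3 (100,000 cpm RT activity per well, MOI <1). Virus control was infected cells plus water. Supernatants from days 2, 4 and 6 were PEG-precipitated and lysed. RT was measured as 3H-dTTP incorporation (poly rA-oligo dT, 1 h, 37 °C), as cpm/ml. Three separate experiments, each in triplicate.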

[8] = tested on: TAR; conditions: aminoglycosides targeted towards TAR binding; cited from earlier work
[9] = molecular target: T1, Tat49-57 peptide, fluorescein/TAMRA …; assay: fluorescence intensity

Row | Molecule | concentration at which maximum protection was achieved ([1]; MT-2 cells, HIV cytopathic effect) [µM] | Maximum protection from HIV cytopathic effects ([1]; MT-2 cells) [%] | IC50 [2] [nM] | 5% Toxicity (CT5) [3] [µM] | ΔTm (at rdr = 1) [4] [°C] | Tm [4] [°C] | K (binding constant from Scatchard analysis of FID) [5] [M⁻¹] | anti-HIV activity in the 96-well plate screening assay ([1]; HIV-induced cytopathic effect) | Ka (Scatchard analysis of FID titration) [6] | protection / suppression of RT release ([7]; day 2 post inoculation, vs virus control) | protection / suppression of RT release ([7]; day 4, vs virus control) | protection / suppression of RT release ([7]; day 6, vs virus control) | ΔTm (at rdr = 1) ([4]; listed as neomycin) | inhibitory effect [8] | apparent K (half saturation) [9] [nM]
1 | NC[C@@H]1O[C@H](O[C@H]2[C@@H](O)[C@H](O[C@@H]3[C@@H](O)[C@H](N)C[C@H](N)[C@H]3O[C@H]3O[C@H](CN)[C@@H](O)[C@H](O)[C@H]3N)O[C@@H]2Cn2cc(CCCCc3cn(C[C@H]4O[C@@H](O[C@@H]5[C@@H](O)[C@H](N)C[C@H](N)[C@H]5O[C@H]5O[C@H](CN)[C@@H](O)[C@H](O)[C@H]5N)[C@H](O)[C@@H]4O[C@H]4O[C@@H](CN)[C@@H](O)[C@H](O)[C@H]4N)nn3)nn2)[C@H](N)[C@@H](O)[C@@H]1O [DPA54] | 17 | 31 | 81 | 69 | 8.2 | 77.1 | 2.61e+07 | – | – | – | – | – | – | – | –
2 | NC[C@@H]1O[C@H](O[C@H]2[C@@H](O)[C@H](O[C@@H]3[C@@H](O)[C@H](N)C[C@H](N)[C@H]3O[C@H]3O[C@H](CN)[C@@H](O)[C@H](O)[C@H]3N)O[C@@H]2Cn2cc(COCc3cn(C[C@H]4O[C@@H](O[C@@H]5[C@@H](O)[C@H](N)C[C@H](N)[C@H]5O[C@H]5O[C@H](CN)[C@@H](O)[C@H](O)[C@H]5N)[C@H](O)[C@@H]4O[C@H]4O[C@@H](CN)[C@@H](O)[C@H](O)[C@H]4N)nn3)nn2)[C@H](N)[C@@H](O)[C@@H]1O [DPA51] | – | – | 56 | – | 10.2 | 79.1 | 1.17e+08 | – | – | – | – | – | – | – | –
3 | NC[C@@H]1O[C@H](O[C@H]2[C@@H](O)[C@H](O[C@@H]3[C@@H](O)[C@H](N)C[C@H](N)[C@H]3O[C@H]3O[C@H](CN)[C@@H](O)[C@H](O)[C@H]3N)O[C@@H]2Cn2cc(-c3cccc(-c4cn(C[C@H]5O[C@@H](O[C@@H]6[C@@H](O)[C@H](N)C[C@H](N)[C@H]6O[C@H]6O[C@H](CN)[C@@H](O)[C@H](O)[C@H]6N)[C@H](O)[C@@H]5O[C@H]5O[C@@H](CN)[C@@H](O)[C@H](O)[C@H]5N)nn4)c3)nn2)[C@H](N)[C@@H](O)[C@@H]1O [DPA65] | – | – | 36 | – | 9.3 | 78.2 | 1.39e+08 | inactive to weakly active | ~ 10^7 M^−1 | 40-67% | 68-73% | 24-27% | – | – | –
4 | NC[C@@H]1O[C@H](O[C@H]2[C@@H](O)[C@H](O[C@@H]3[C@@H](O)[C@H](N)C[C@H](N)[C@H]3O[C@H]3O[C@H](CN)[C@@H](O)[C@H](O)[C@H]3N)O[C@@H]2CO)[C@H](N)[C@@H](O)[C@@H]1O [Neomycin, Neomycin B tri-sulfate, reference compound] | – | 9 | 417 | – | 0.2 | 69.1 | – | – | – | – | – | – | no thermal stabilization | less than 1 μM | –
5 | B1 | – | – | – | – | – | – | – | – | – | – | – | – | – | – | 86 ± 9
